This note sets out measurements from ChEMBL document CHEMBL4118207, “Docking Screens for Dual Inhibitors of Disparate Drug Targets for Parkinson's Disease” (J Med Chem, 2018).

Structures are written as SMILES. Calls of active or inactive are those of the source. The calls are words filed in the database; no cut-off is given here.

The target of data set [1] is T1, Adenosine receptor A2a (Homo sapiens, UniProt P29274). Kind of data set: Displacement of [3H]ZM241385 from A2A receptor in human HeLa cell membranes at 10 uM after 30 mins by beta-scintillation counting method.
T1 sequence (P29274 whole entry): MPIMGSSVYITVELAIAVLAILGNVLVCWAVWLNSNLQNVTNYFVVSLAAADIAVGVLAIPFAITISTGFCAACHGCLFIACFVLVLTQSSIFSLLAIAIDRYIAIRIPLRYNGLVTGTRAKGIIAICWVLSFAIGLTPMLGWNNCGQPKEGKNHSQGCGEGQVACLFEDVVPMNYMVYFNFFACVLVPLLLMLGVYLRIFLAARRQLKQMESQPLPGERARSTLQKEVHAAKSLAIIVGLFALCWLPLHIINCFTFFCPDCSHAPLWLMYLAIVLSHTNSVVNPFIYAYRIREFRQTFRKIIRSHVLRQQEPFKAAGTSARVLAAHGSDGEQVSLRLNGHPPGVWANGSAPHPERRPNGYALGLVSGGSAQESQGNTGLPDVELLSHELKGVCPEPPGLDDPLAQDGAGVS
Data set [2] relates to SH-SY5Y. Kind of data set: Cytoprotection against 6-OHDA-induced neurotoxicity in human SH-SY5Y cells assessed as reduction in 6-OHDA-induced cell viability decrease at 0.15 uM preincubated for 3 hrs followed by 6-OHDA addition measured after 24 hrs by resazurin dye based assay relative to control. It counts as functional. The gist of the method:
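Human SH-SY5Y cells seeded 2.5 x 10^4/well in phenol-red-free DMEM with 1% FBS and 10 µM retinoic acid for 72 h to differentiate. Compound (0.1% v/v DMSO) pretreatment 3 h, then freshly prepared 20 µM 6-OHDA in saline/0.007% ascorbic acid for 24 h. Resazurin (0.02 mg/mL final) added for 2 h as the viability read-out.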
A general note: The colour change of resazurin is a common sign of viable cells or microbes.

In data set [3] the target is T1, Adenosine receptor A2a. In words: Displacement of [3H]ZM241385 from A2A receptor in human HeLa cell membranes after 30 mins by beta-scintillation counting method. (In a radioligand displacement assay an active substance lowers the binding of a labelled ligand.)
Data set [4] has as its target T1, Adenosine receptor A2a. In words: Displacement of [3H]ZM241385 from A2A receptor in human HeLa cell membranes at 30 uM after 30 mins by beta-scintillation counting method relative to control.
The target of data set [5] is T1, Adenosine receptor A2a. In words: Antagonist activity at human A2A receptor expressed in CHO cells assessed as inhibition of NECA-stimulated cAMP accumulation at 100 nM preincubated for 15 mins followed by NECA addition measured after 15 mins by enzyme immunoassay. It counts as functional, cell-based. The method, boiled down: (§1)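 CHO cells stably transfected with human A2A receptor, seeded 10^4 cells/well 24 h before assay. Washed in DMEM/F-12 with 25 mM Hepes pH 7.4, then switched to the same buffer plus 20 µM rolipram. Compound preincubated 15 min at 37 °C, NECA added at several concentrations for 15 min at 37 °C. cAMP measured by enzyme immunoassay.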

The target in data set [6] is T2, Amine oxidase [flavin-containing] B (Homo sapiens, UniProt P27338).
T2 sequence (P27338 whole entry): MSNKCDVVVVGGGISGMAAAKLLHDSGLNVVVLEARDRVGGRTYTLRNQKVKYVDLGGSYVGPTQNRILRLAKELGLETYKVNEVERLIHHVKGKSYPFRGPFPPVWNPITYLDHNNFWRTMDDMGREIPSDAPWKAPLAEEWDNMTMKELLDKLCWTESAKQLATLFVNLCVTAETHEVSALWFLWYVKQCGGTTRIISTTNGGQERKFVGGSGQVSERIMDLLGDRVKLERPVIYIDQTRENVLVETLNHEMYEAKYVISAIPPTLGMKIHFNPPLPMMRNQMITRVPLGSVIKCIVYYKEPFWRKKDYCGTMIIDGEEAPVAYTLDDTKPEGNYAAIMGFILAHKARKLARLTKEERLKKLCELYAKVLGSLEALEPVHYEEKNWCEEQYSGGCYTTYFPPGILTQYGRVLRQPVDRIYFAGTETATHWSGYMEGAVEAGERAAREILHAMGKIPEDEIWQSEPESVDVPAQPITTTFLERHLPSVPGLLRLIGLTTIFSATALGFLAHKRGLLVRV
Kind of data set: Inhibition of recombinant human MAO-B expressed in baculovirus infected BTI insect cells at 10 uM using tyramine as substrate preincubated for 30 mins followed by substrate addition measured after 60 mins by amplex red reagent based fluorescence assay. The conditions noted are these: 1 h. The gist of the method:
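Human recombinant MAO-B (final 1 U/mL) in 50 mM Tris-HCl pH 7.5, 0.05% CHAPS, 1% DMSO. Compound added from DMSO stock and pre-incubated 30 min at room temperature. Reaction started with tyramine (10 µM in 2-fold mix) and run 60 min at room temperature. HRP (final 0.1 U/mL) plus Amplex Red (final 10 µM) added; resorufin read at ex 535/em 590 nm over 30 min.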

For data set [7], the target named is T2, Amine oxidase [flavin-containing] B. Kind of data set: Inhibition of recombinant human MAO-B expressed in baculovirus infected BTI insect cells using tyramine as substrate preincubated for 30 mins followed by substrate addition measured after 60 mins by amplex red reagent based fluorescence assay. The method, boiled down:
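Recombinant human MAO-B, final 1 U/mL, in 50 mM Tris-HCl pH 7.5 with 0.05% CHAPS and 1% DMSO. Compounds dosed acoustically over 10^-9 to 10^-4 range, preincubated 30 min at room temperature. Interference controlled without enzyme, with added H2O2.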

For data set [8] the target is unchanged. In words: Inhibition of recombinant human MAO-B expressed in baculovirus infected BTI insect cells at 30 uM using tyramine as substrate preincubated for 30 mins followed by substrate addition measured after 60 mins by amplex red reagent based fluorescence assay relative to control. The conditions noted are these: 1 h.
The target is the same in data set [9]. Kind of data set: Inhibition of recombinant human MAO-B expressed in baculovirus infected BTI insect cells using tyramine as substrate preincubated for 30 mins followed by substrate addition measured after 60 mins in presence of Triton X-100 by amplex red reagent based fluorescence assay. The note with it: 1 h.
Data set [10] concerns the target T1, Adenosine receptor A2a. In words: Antagonist activity at human A2A receptor expressed in CHO cells assessed as inhibition of NECA-stimulated cAMP accumulation at 1 uM preincubated for 15 mins followed by NECA addition measured after 15 mins by enzyme immunoassay. It counts as functional, cell-based. The method, boiled down: as §1

For `Cc1ccccc1-n1nc(N)c(C(=O)CCc2ccccc2)n1`, the inhibition – broadly, the change of the read-out against control, counted positive when it falls – in data set [1] is “inactive”.
On the same count and under the same terms, to `Cc1ccc(C(=O)Nc2nc3ccccc3[nH]2)cc1` belongs “inactive”.
With `Cn1c(=O)c2c(nc(/C=C/c3cccc(Cl)c3)n2C)n(C)c1=O`, the Activity in data set [2] was 13%.
With `Nc1nn(-c2ccc(Cl)cc2)nc1C(=O)CCc1ccccc1`, the inhibition entry in data set [1] is “inactive”.
Take `Cc1cccc(-n2nc(N)c(C(=O)CCc3ccccc3)n2)c1`: the Ki (in general, a measure of affinity in units of concentration, obtained from inhibition or displacement) in [3] was 250 nM. For the same molecule, the inhibition result in data set [1] was “inactive”.
`Nc1nn(-c2ccccc2)nc1C(=O)NCc1ccccc1` registered a Ki in data set [3] of 23 nM. In [1], the inhibition entry is “inactive”.
Molecule `COc1cccc2nc(NC(=O)c3ccccc3)[nH]c12` displayed a Ki in [3] of 530 nM. Moreover, the inhibition entry in data set [1] is “inactive”.
Regarding `O=C(Nc1nc2ccccc2[nH]1)c1ccccc1O`, the inhibition entry in data set [1] was “inactive”.
The same measure, in the same setting: for `Cc1ccccc1C(=O)Nc1nc2ccccc2[nH]1` the value was “inactive”.
`COc1cccc(COC(=O)c2nn(-c3ccccc3)nc2N)c1`: in [3], affinity was put at a Ki of 19 nM. Further, the inhibition in [4] is over 60%. Besides, the inhibition result in data set [5] was “Active”. Moreover, the Activity in data set [2] came out at 13%.
Turning to `COc1cccc(CO)c1`, in data set [1], the inhibition entry was “inactive”. Moreover, in data set [6], the “inhibition (INH)” value was “Not Active”.
Regarding `Cc1ccc(-n2nc(N)c(C(=O)CCc3ccccc3)n2)cc1`, the inhibition result in data set [1] is “inactive”.
On to `Nc1nn(-c2ccccc2)nc1C(=O)O`, for which the inhibition entry in data set [1] is “inactive”. The “inhibition (INH)” value in [6] is “Not Active”.
Consider `Cc1ccc(C(=O)Nc2nc3ccccc3[nH]2)cc1C`, for which the inhibition entry in data set [1] was “inactive”.
On the same count and under the same terms, for `COc1cccc(C(=O)Nc2nc3ccccc3[nH]2)c1` the value was “inactive”.
Regarding `Cc1ccc2nc(NC(=O)c3ccccc3)[nH]c2c1`, in data set [1], the inhibition result was “inactive”.
`C[C@@H]1Oc2ccc(Nc3ncnc4c3oc3ccccc34)cc2NC1=O` showed a Ki in [3] of 1200 nM. Also, in data set [7], the IC50 (commonly the midpoint of a concentration-inhibition curve) is 1700 nM. In addition, the inhibition in data set [4] was over 60%. Also, the inhibition at 30 µM in data set [8] is over 70%.
In the same order, the values of `Nc1nn(-c2ccccc2)nc1C(=O)OCc1ccccc1` are 31 nM, 380 nM, over 60% and over 70%.
On to `Nc1nn(-c2ccccc2Cl)nc1C(=O)CCc1ccccc1`, for which the affinity in data set [3], expressed as Ki, was 630 nM. Also, the inhibition result in data set [1] is “inactive”.
With `Nc1nn(-c2ccccc2)nc1C(=O)CCc1ccccc1`, in data set [3], the Ki turned out to be 2000 nM. The inhibition entry in [1] was “inactive”.
As to `O=C(Nc1nc2ccccc2[nH]1)c1ccccc1`, in data set [3], the Ki is 2700 nM. The IC50 in data set [7] turned out to be 5000 nM. Moreover, in [4], the inhibition was over 60%. The inhibition at 30 µM in data set [8] is over 70%. In addition, the “inhibition (INH)” value in [9] was “Active”.
In turn, `O=C(Nc1nc2cccc(Cl)c2[nH]1)c1ccccc1` returned a Ki in data set [3] of 99 nM. For the same molecule, in [10], the inhibition result is “Active”. Moreover, the Activity in data set [2] amounted to 14%.
The molecule `Cc1ccccc1COC(=O)c1nn(-c2ccccc2)nc1N` showed an inhibition constant (Ki) in data set [3] of 49 nM. Also, the IC50 in data set [7] is 500 nM.
Take `Cc1ccc(COC(=O)c2nn(-c3ccccc3)nc2N)cc1`: in data set [3], the affinity, expressed as Ki, was 150 nM. In data set [7], the IC50 was found to be 3800 nM. Moreover, the “inhibition (INH)” value in [9] was “Active”.
For `Cc1cccc(C(=O)Nc2nc3ccccc3[nH]2)c1`, in data set [1], the inhibition result is “inactive”.
